{"source": "ChEMBL document CHEMBL1152413", "about": "“Glucose-based spiro-heterocycles as potent inhibitors of glycogen phosphorylase” (Bioorg Med Chem, 2009)", "key": {"[1]": {"target": "T1, Glycogen phosphorylase, muscle form (Oryctolagus cuniculus, UniProt P00489)", "T1 sequence (P00489 whole entry)": "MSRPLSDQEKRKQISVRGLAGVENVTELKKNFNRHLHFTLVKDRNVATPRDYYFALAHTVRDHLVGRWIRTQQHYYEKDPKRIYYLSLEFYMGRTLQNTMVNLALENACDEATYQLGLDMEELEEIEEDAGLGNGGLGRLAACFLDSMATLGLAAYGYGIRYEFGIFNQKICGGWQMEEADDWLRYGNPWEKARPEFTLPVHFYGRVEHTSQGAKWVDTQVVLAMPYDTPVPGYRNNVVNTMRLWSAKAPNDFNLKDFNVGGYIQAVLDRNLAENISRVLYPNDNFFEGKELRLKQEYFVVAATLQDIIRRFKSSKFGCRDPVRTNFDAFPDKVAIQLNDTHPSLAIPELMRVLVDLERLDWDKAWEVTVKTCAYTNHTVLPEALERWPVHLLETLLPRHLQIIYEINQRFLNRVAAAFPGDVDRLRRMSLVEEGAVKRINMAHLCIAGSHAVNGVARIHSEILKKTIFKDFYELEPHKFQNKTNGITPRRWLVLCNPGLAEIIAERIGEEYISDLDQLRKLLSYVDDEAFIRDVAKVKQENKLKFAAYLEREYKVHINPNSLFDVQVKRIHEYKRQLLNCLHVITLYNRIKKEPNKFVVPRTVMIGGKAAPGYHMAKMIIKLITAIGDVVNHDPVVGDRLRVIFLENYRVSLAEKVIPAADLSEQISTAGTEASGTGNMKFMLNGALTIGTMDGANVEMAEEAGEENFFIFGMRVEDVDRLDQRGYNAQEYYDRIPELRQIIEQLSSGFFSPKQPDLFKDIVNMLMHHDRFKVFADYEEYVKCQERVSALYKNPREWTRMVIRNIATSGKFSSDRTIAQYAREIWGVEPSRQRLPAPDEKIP", "assay": "Inhibition of rabbit muscle glycogen phosphorylase b by Lineweaver-Burke plot analysis", "procedure,_shortened": "(§1)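 Glycogen phosphorylase b isolated from rabbit skeletal muscle (Fischer–Krebs method with dithiothreitol in place of L-cysteine), recrystallized at least three times. Assayed in glycogen-synthesis direction with α-D-glucose-1-phosphate 2–20 mM, glycogen 1% w/v and AMP 1 mM held constant. Inhibitors were dissolved in DMSO and diluted into 50 mM triethanolamine, 1 mM EDTA, 1 mM DTT, keeping final DMSO below 1%. Activities were analysed as Lineweaver–Burk plots by nonlinear fitting.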"}, "[2]": {"target": "T1, Glycogen phosphorylase, muscle form"}, "[3]": {"target": "T2, Glycogen phosphorylase, muscle form (Oryctolagus cuniculus) (UniProt P00489)", "T2 sequence (whole entry)": "T1 sequence (P00489 whole entry)", "assay": "Inhibition of rabbit muscle glycogen phosphorylase b at 625 uM by Lineweaver-Burke plot analysis", "procedure,_shortened": "as §1"}, "[4]": {"assay": "Solubility in DMSO", "assay_type": "physicochemical"}, "[5]": {"target": "T2, Glycogen phosphorylase, muscle form (Oryctolagus cuniculus)", "assay": "Inhibition of rabbit muscle glycogen phosphorylase b at 312.5 uM by Lineweaver-Burke plot analysis", "procedure,_shortened": "as §1"}}, "note": "The source made the active and inactive calls. No cut-off for these calls is given here."}
{"smiles": "N#Cc1ccc(C2=NO[C@]3(O[C@H](CO)[C@@H](O)[C@H](O)[C@H]3O)S2)cc1", "values": [{"measurement": "IC50", "setting": "[1]", "result": 700, "unit": "µM"}]}
{"smiles": "OC[C@H]1O[C@]2(ON=C(c3ccc(-c4ccccc4)cc3)S2)[C@H](O)[C@@H](O)[C@@H]1O", "values": [{"measurement": "IC50", "setting": "[1]", "result": 250, "unit": "µM"}]}
{"smiles": "OC[C@H]1O[C@]2(ON=C(c3ccc(F)cc3)S2)[C@H](O)[C@@H](O)[C@@H]1O", "values": [{"measurement": "Ki", "setting": "[2]", "result": 48, "unit": "µM"}]}
{"smiles": "OC[C@H]1O[C@@H](S/C(=N\\O)c2ccncc2)[C@H](O)[C@@H](O)[C@@H]1O", "values": [{"measurement": "inhibition", "setting": "[3]", "result": "inactive"}]}
{"smiles": "O=[N+]([O-])c1ccc(/C(=N/O)S[C@@H]2O[C@H](CO)[C@@H](O)[C@H](O)[C@H]2O)cc1", "values": [{"measurement": "IC50", "setting": "[1]", "result": "> 10000", "unit": "µM"}]}
{"smiles": "COc1ccc(C2=NO[C@]3(O[C@H](CO)[C@@H](O)[C@H](O)[C@H]3O)S2)cc1", "values": [{"measurement": "Ki", "setting": "[2]", "result": 8.2, "unit": "µM"}]}
{"smiles": "O=[N+]([O-])c1ccc(/C(=N\\O)N[C@@H]2O[C@H](CO)[C@@H](O)[C@H](O)[C@H]2O)cc1", "values": [{"measurement": "inhibition", "setting": "[3]", "result": "inactive"}]}
{"smiles": "N#Cc1ccc(/C(=N/O)S[C@@H]2O[C@H](CO)[C@@H](O)[C@H](O)[C@H]2O)cc1", "values": [{"measurement": "inhibition", "setting": "[3]", "result": "inactive"}]}
{"smiles": "OC[C@H]1O[C@@H](S/C(=N\\O)c2ccc(-c3ccccc3)cc2)[C@H](O)[C@@H](O)[C@@H]1O", "values": [{"measurement": "solubility", "setting": "[4]", "result": "Insoluble"}]}
{"smiles": "OC[C@H]1O[C@@H](S/C(=N\\O)c2ccc3ccccc3c2)[C@H](O)[C@@H](O)[C@@H]1O", "values": [{"measurement": "solubility", "setting": "[4]", "result": "Insoluble"}]}
{"smiles": "O=[N+]([O-])c1ccc(C2=NO[C@]3(O[C@H](CO)[C@@H](O)[C@H](O)[C@H]3O)S2)cc1", "values": [{"measurement": "IC50", "setting": "[1]", "result": 250, "unit": "µM"}]}
{"smiles": "COc1ccc(/C(=N/O)S[C@@H]2O[C@H](CO)[C@@H](O)[C@H](O)[C@H]2O)cc1", "values": [{"measurement": "inhibition", "setting": "[5]", "result": "inactive"}]}
{"smiles": "N#Cc1ccc(/C(=N\\O)N[C@@H]2O[C@H](CO)[C@@H](O)[C@H](O)[C@H]2O)cc1", "values": [{"measurement": "Ki", "setting": "[2]", "result": 1800, "unit": "µM"}]}
{"smiles": "OC[C@H]1O[C@@]2(ON=C(c3ccncc3)S2)[C@H](O)[C@@H](O)[C@@H]1O", "values": [{"measurement": "inhibition", "setting": "[3]", "result": "inactive"}]}
